# Key:
# [1] = target: T1, Kinesin-like protein KIF11 (Homo sapiens, UniProt P52732); test: Inhibition of KSP
# T1 sequence (P52732 whole entry): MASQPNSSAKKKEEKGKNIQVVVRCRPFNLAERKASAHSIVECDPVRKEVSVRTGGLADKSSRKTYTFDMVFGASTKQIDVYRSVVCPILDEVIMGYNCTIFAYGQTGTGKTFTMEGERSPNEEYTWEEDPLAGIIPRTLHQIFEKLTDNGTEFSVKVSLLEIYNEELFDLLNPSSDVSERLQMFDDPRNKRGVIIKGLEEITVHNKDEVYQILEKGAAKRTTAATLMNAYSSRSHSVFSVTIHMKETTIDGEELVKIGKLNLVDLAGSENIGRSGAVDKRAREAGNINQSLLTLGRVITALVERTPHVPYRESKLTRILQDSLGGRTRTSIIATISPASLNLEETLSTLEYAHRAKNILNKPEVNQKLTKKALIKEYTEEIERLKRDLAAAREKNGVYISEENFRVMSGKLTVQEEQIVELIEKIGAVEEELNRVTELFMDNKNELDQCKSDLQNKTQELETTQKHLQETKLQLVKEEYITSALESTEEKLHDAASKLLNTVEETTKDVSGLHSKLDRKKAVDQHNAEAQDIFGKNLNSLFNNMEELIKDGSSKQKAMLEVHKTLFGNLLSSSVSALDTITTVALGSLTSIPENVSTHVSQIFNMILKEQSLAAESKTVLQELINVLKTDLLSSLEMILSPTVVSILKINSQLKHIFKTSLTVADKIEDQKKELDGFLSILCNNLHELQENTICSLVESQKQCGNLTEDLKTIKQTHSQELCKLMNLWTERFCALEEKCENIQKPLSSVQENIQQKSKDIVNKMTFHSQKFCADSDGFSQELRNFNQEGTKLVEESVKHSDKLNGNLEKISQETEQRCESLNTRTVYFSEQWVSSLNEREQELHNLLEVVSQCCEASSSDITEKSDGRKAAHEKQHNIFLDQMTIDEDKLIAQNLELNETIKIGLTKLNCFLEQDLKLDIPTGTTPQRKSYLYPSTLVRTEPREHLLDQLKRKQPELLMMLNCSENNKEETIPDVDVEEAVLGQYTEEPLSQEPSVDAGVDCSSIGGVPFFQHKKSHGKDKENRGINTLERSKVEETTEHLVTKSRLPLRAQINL
# [2] = Partition coefficient, log P of the compound; assay type: physicochemical; conditions: octanol/water
# [3] = Ratio of IC50 for human KBV1 cells to human KB31 cells after 16 hrs; assay type: cell-based; conditions: KBV1 cells and KB31 cells, read-out: Ratio IC50
# How it was run: (§1)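 IC50 for induction of G2/M (mitotic) block was determined in two human epidermoid carcinoma lines: parental KB-3-1, which lacks Pgp, and KB-V-1. KB-V-1 was derived by culturing KB-3-1 with vinblastine and highly overexpresses Pgp. The MDR ratio is the quotient of the KB-V-1 IC50 over the KB-3-1 IC50.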
# [4] = Dissociation constant, pKa of the compound; assay type: physicochemical
# How it was run: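 Ionization constant measured with an automated pKa titrator; the value is the average of n = 3 determinations.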
# [5] = Solubility in 0.1 M citrate at pH 4.0; assay type: physicochemical; conditions: 0.1 M citrate buffer
# How it was run: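 Aqueous solubility measured on the free-base form in 0.1 M citrate, with an initial pH of 4.0.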
# [6] = target: Voltage-gated inwardly rectifying potassium channel KCNH2 (Homo sapiens, UniProt Q12809); test: Inhibition of hERG expressed in CHO cells by cell voltage clamp assay; assay type: toxicity, cell-based
# Chain of Voltage-gated inwardly rectifying potassium channel KCNH2 (Q12809 whole entry): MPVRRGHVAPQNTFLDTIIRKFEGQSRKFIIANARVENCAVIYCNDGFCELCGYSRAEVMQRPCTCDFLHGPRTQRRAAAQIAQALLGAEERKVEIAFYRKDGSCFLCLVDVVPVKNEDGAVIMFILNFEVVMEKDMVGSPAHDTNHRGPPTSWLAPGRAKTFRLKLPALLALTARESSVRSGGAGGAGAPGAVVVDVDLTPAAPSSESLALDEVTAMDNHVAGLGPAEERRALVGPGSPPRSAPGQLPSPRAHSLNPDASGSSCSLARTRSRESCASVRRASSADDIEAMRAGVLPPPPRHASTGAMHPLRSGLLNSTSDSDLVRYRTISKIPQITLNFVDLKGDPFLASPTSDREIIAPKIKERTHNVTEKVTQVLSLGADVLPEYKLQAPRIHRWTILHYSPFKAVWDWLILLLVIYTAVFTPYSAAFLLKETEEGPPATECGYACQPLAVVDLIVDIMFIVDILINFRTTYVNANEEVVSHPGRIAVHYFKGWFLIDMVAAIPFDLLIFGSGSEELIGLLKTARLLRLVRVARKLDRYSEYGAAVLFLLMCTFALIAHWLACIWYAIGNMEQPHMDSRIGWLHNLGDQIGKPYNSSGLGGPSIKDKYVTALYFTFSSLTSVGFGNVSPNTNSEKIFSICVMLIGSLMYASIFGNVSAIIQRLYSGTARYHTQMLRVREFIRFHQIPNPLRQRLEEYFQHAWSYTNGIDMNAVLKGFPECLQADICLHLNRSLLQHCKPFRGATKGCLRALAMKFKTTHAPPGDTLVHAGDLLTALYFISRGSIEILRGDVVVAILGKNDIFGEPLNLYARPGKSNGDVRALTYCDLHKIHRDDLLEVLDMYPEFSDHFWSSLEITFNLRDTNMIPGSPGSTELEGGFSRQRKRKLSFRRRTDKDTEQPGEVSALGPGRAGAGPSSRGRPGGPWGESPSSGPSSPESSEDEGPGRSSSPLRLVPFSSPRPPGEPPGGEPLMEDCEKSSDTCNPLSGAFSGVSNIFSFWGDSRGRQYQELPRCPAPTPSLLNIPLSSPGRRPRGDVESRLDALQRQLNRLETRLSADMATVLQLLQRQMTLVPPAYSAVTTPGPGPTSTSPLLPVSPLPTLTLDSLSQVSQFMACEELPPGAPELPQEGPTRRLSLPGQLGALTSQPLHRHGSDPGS
# MDR1 [7] = test: Efflux ratio of permeability from basolateral to apical over apical to basolateral side of the […] cell transfected with MDR1 by monolayer transport assay; assay type: ADME, cell-based; conditions: LLC-PK1
# How it was run: (§2)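 Monolayer transport assay in LLC-PK1 cells transfected with the human MDR1 gene. The efflux ratio is basolateral-to-apical over apical-to-basolateral transport. Passive permeability is reported in 10^-6 cm/s.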
# [8] = target: T1, Kinesin-like protein KIF11; test: Inhibition of KSP in KB31 cells; assay type: cell-based; how it was run: as §1
# [9] = target: T1, Kinesin-like protein KIF11; test: Inhibition of KSP in KBV1 cells overexpressing Pgp; assay type: cell-based; how it was run: as §1
# MDR1 [10] = test: Permeability across LLCPK1 cells expressing MDR1 gene; assay type: ADME, cell-based; conditions: human, LLC-PK1; read-out: permeability; how it was run: as §2
Structure (SMILES),IC50 [1],logP [2],pKa [4],solubility [5],efflux ratio (MDR1 [7]),IC50 [8],IC50 [9],Papp (MDR1 [10]),selectivity ratio at 16 h [3],IC50 [6]
CN(C)C(=O)N1CC(c2cc(F)ccc2F)=C[C@@]1(CCCNCC(F)F)c1ccccc1,12.1 nM,3.4,7,,,,,,3,
CN(C)C(=O)N1CC(c2cc(F)ccc2F)=C[C@@]1(CCCNCC(F)(F)F)c1ccccc1,110 nM,> 3.2,5.2,,,,,,1,
CN(C)C(=O)N1N=C(c2cc(F)ccc2F)C[C@@]1(CCCN)c1ccccc1,,,10.3,> 12 mg/mL,,,,,490,19300 nM

# Continued by falling IC50 [1], values first:
IC50 [1],logP [2],pKa [4],solubility [5],efflux ratio (MDR1 [7]),IC50 [8],IC50 [9],Papp (MDR1 [10]),Structure (SMILES),selectivity ratio at 16 h [3],IC50 [6]
10.2 nM,2.6,8.8,,,,,,CN(C)C(=O)N1CC(c2cc(F)ccc2F)=C[C@@]1(CCCNCCF)c1ccccc1,32,
10.2 nM,1.6,10.7,,,,,,CCNCCC[C@@]1(c2ccccc2)C=C(c2cc(F)ccc2F)CN1C(=O)N(C)C,> 135,
5.2 nM,3.2,,> 10 mg/mL,2.5,24 nM,123 nM,38 ×10⁻⁶ cm/s,CN(C)C(=O)N1CC(c2cc(F)ccc2F)=C[C@@]1(CC[C@H](N)C(F)F)c1ccccc1,5,15900 nM
2.2 nM,1.1,10.3,> 12 mg/mL,18.5,,28000 nM,4 ×10⁻⁶ cm/s,CN(C)C(=O)N1CC(c2cc(F)ccc2F)=C[C@@]1(CCCN)c1ccccc1,1200,7100 nM
